# Legend:
# [1] = Hydrolytic stability; assay type: physicochemical; conditions: for Recovery [%] (pH): 24 hours with stirring
# Procedure, shortened: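 Test compound stirred for 24 hours in buffer at each of three pH values: pH 1 in HCl buffer, pH 7 in phosphate-buffered saline, and pH 10 in sodium borate buffer. Stability expressed as recovery of test compound.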
# [2] = Metabolic stability assay, pooled rat liver microsomes; assay type: in vitro ADME; conditions: predicted maximum oral bioavailability
# Procedure, shortened: (§1)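 Metabolic stability measured in vitro in pooled liver microsomes (human, rat or mouse) or freshly harvested rat hepatocytes.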
# [3] = Bidirectional Caco2 permeability assay, 24-well format; assay type: in vitro ADME; conditions: human, Caco-2
# Procedure, shortened: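 Caco-2 monolayers run bidirectionally in a 24-well format, measuring apparent permeability both apical-to-basolateral (A-B) and basolateral-to-apical (B-A). Efflux ratio calculated as Papp B-A divided by Papp A-B.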
# [4] = test system: freshly harvested rat hepatocytes (rHep); test: Metabolic stability assay, freshly harvested rat hepatocytes; assay type: in vitro ADME; conditions: predicted maximum oral bioavailability
# Procedure, shortened: as §1
# [5] = logD by reversed-phase HPLC; assay type: physicochemical; conditions: pH 7.5
# [6] = Metabolic stability assay, pooled mouse liver microsomes; assay type: in vitro ADME; conditions: predicted maximum oral bioavailability
# Procedure, shortened: as §1
# [7] = Metabolic stability assay, pooled human liver microsomes; assay type: in vitro ADME; conditions: predicted maximum oral bioavailability
# Procedure, shortened: as §1
# [8] = pH 7 (phosphate-buffered saline)
Recovery [%] (pH) ([1]; pH 1 (HCl buffer)),"Recovery [%] (pH) [1, 8]",Recovery [%] (pH) ([1]; pH 10 (sodium borate buffer)),F max (h/r/m)-LMs [%] [2],Papp A→B [3],efflux ratio [3],F max rHep [%] [4],chromatographic logD [5],F max (h/r/m)-LMs [%] [6],F max (h/r/m)-LMs [%] ([7]; listed as C00021),F max (h/r/m)-LMs [%] [7],"hydrolytic stability (in words) ([1]; after 24 hours with stirring at pH 1, 7 and 10)",F max (h/r/m)-LMs [%] ([7]; listed as C00015),SMILES
100 (1) 100 (7) 100 (10) %,100 (1) 100 (7) 100 (10) %,100 (1) 100 (7) 100 (10) %,0.5%,25.2 ×10⁻⁶ cm/s,0.45,2.1%,4.3,16%,8.3%,,,,O=S(=Nc1cccc(F)c1)(c1ccccc1)N1CCCCC1 (centres unmarked) [2 bc]
100 (1) 100 (7) 100 (10) %,100 (1) 100 (7) 100 (10) %,100 (1) 100 (7) 100 (10) %,18%,40.4 ×10⁻⁶ cm/s,0.57,19%,2.4,47%,,84%,,,CN=S(=O)(c1ccccc1)N1CCCCC1 (centres unmarked) [2 cm]
56%,100%,91%,10%,19.2 ×10⁻⁶ cm/s,0.7,6.8%,3.7,9.3%,,19%,signs of hydrolysis at pH 1 and 10,,"O=S(=NC(F)(F)F)(c1ccccc1)N1CCCCC1 (centres unmarked) [2 cs, 1‐[S‐Phenyl‐N‐(trifluoromethyl)sulfonimidoyl]piperidine]"
100 (1) 100 (7) 100 (10) %,100 (1) 100 (7) 100 (10) %,100 (1) 100 (7) 100 (10) %,33%,36.3 ×10⁻⁶ cm/s,0.67,20%,2,83%,,,,100%,"CS(=O)(=O)N=S(=O)(c1ccccc1)N1CCCCC1 (centres unmarked) [2 ea, N‐[Oxo(phenyl)(piperidin‐1‐yl)‐λ^6‐sulfanylidene]methanesulfonamide]"

# — publication PMC6055826 (Chemistry (Weinheim an Der Bergstrasse, Germany), 2018)
